Compound activity from PubChem BioAssay.
In the library only some 2.1% were active in any assay of this set; here they are far more common.
CCR6 antagonist: blocks CCL20-driven beta-arrestin recruitment at human CCR6; CHO-K1 CCR6 PathHunter beta-arrestin, luminescence, CCL20-stimulated; AID 493098; inhibition, % at 20 µM; actives 0.49% (n = 340,000);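 active = compounds whose inhibition of the agonist-driven luminescence signal at 20 µM reaches about 50%, limit read from the data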;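 also: cells stimulated with CCL20 at 14 nM final; plate controls were DMSO with CCL20 for no effect and DMSO without agonist for full effect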
EBI2 block: antagonists of human EBI2 receptor; P32249; EBI2 beta-arrestin recruitment, luminescence, 7a,25-OHC stimulated; inhibition, % at 5 µM; actives 0.81% (n = 360,000); AID 651636; in the data active = inhibition above about 38%;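 also: enzyme fragment complementation signal reports receptor beta-arrestin coupling in cells; 0% = agonist plus DMSO wells and 100% = wells without agonist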
Target sequence (P32249 whole entry, looked up, the tested form may be a part): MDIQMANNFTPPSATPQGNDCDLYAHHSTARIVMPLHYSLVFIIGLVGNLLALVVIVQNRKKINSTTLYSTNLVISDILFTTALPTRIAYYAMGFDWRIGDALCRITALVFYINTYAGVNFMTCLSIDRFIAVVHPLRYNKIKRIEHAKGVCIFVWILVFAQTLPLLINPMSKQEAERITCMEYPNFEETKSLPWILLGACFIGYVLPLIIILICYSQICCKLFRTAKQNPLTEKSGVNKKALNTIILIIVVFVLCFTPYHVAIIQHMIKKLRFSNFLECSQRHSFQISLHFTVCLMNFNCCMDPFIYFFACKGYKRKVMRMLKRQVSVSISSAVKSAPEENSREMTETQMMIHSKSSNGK
APJ antagonist: APJ receptor antagonism | P35414 | CHO-K1 APJ beta-arrestin complementation, luminescence | inhibition, % at 20 µM | actives 0.32% (n = 330,000) | AID 2521;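 active = inhibition above about 40% at 20 µM, limit read from the data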;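 also: cells challenged with 10 nM apelin-13 agonist together with compound; plate controls were apelin-13 plus DMSO wells for no effect and DMSO wells lacking apelin-13 for full effect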
APJ agonist: activates the human apelin receptor APJ | P35414 | CHO-K1 APJ PathHunter beta-arrestin, luminescence; 0% DMSO wells, 100% apelin | activation, % at 20 µM | actives 0.11% (n = 330,000);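 active = activation more than six SD over the plate average, tested at 20 µM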;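 also: 0% = DMSO alone and 100% = apelin-13 at 10 nM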
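Assay system: CHO-K1 cells stably expressing ProLink-tagged human APJ and arrestin–beta-gal acceptor. Compound dosing: 20 µM single point, 1% DMSO. Times: 16-18 h seeding, 90 min dark compound exposure, 60 min detection. Detection: beta-gal luminescence. Evaluation: APJ–arrestin association signal. Controls: negative DMSO alone, positive Apelin-13 at 10 nM.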
m5-HT2A agonist: agonists of mouse serotonin 5-HT2A receptor (HTR2A); actives 0.66% (n = 360,000); CHO-K1 mHTR2A beta-arrestin complementation, luminescence; percent of 30 µM serotonin response; P35363; activation, % at 7.6 µM;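 active = activation above a run cutoff, the mean activation of all tested compounds plus 3 SD, cut at about 14% in these data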;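 also: 0% = plate median of compound wells and 100% = 30 µM serotonin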
CXCR6 inh: inhibitors of human CXCR6 receptor; CHO-K1 PathHunter CXCR6 beta-arrestin, luminescence; inhibition, % at 20 µM; actives 0.36% (n = 360,000); in the data active = inhibition above about 34%, passing the limit was not always enough;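 also: antagonist mode with CXCL16 agonist at 10 nM final; 0% = 10 nM CXCL16 with DMSO and 100% = unstimulated wells without agonist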
EBI2 antag conf: EBI2 (human) antagonism, single concentration confirmation | EBI2 beta-arrestin luminescence, 7a,25-OHC antagonism | inhibition, % at 5 µM | actives 29% (n = 2,400) | shares compounds with EBI2 block;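 active = inhibition of at least 50%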
EBI2 ag: EBI2 agonism counter-screen; AID 652000; EBI2-expressing cells, agonist mode, luminescence, 60 min; 0% vehicle, 100% 7α,25-dihydroxycholesterol control; 2,400 tested, under 10 active; activation, % at 5 µM; shares compounds with EBI2 block;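 active = activation of at least 50%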
bGal cs: beta-galactosidase inhibition counter-screen; AID 652176; shares compounds with EBI2 block; actives 1% (n = 2,400); inhibition, % at 5 µM; purified beta-galactosidase, luminescent Galacton Star, 15 min;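 active = replicate-average signal at least 3 plate SD below neutral wells, shown as high inhibition, flagging enzyme-inhibiting false positives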;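 also: 0% = DMSO wells with enzyme and 100% = wells lacking enzyme; higher means stronger loss of beta-gal luminescence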
The depositor's hits bear a star; . = no result given.

SMILES	CCR6 antagonist	EBI2 block	APJ antagonist	APJ agonist	m5-HT2A agonist	CXCR6 inh	EBI2 antag conf	EBI2 ag	bGal cs
CCOC(=O)c1ccccc1NC(=O)c1cncc(Br)c1	15	-1	.	.	1	5	.	.	.
O=C(c1cc(Br)c(Br)s1)N1CCN(C/C=C/c2ccccc2)CC1	15	65*	4	2	-6	3	35	0	3
CCCOc1ccc(C2=CC(=O)C[C@H](c3ccc(OC)cc3)C2)cc1	10	67*	7	-6	-4	8	35	0	-13
CCN1CCN(C(=O)/C=C/c2ccc(F)cc2)CC1	4	84*	2	0	-4	0	71*	0	5
Cc1cc(NCCN2CCOCC2)n2ncc(-c3ccccc3)c2n1	-19	1	-23	-3	-3	-3	.	.	.
CCOC(=O)c1cnc(SCC(=O)Nc2ccc(N3CCOCC3)c(Cl)c2)nc1N	4	3	17	-4	4	-4	.	.	.
Cc1cc(-n2c(C)cc(C(=O)CSc3nncn3C)c2C)no1	13	-2	6	-1	-1	7	.	.	.
COc1cc(/C=C/c2ccc3cccc(O)c3n2)cc(Br)c1OC	34	10	21	-6	-6	23	.	.	.
CC(=O)c1c(C)[nH]c(C(=O)Nc2ccc(Cl)cc2)c1C	12	-13	15	-2	-6	-9	.	.	.
Cc1ccc(C2=CC(=O)C[C@H](c3ccc4c(c3)OCO4)C2)cc1	18	48*	2	-1	-1	4	37	1	10
CC(CC(=O)Nc1ccc2c(c1)c(=O)n(C)n2Cc1ccc(F)cc1)c1ccccc1 (configuration not stated)	.	-11	.	.	0	-8	.	.	.
CC(=O)Nc1ccc(S(=O)(=O)N2CCC(C(=O)NCCc3c[nH]c4ccccc34)CC2)cc1	-1	49*	1	1	4	5	21	1	5
O=C1C(C=NCc2cccnc2)=C(O)c2ccccc21	9	2	.	.	-1	6	.	.	.
Cc1nc(C)c(-c2csc(Nc3ccc(F)cc3)n2)s1	16	46*	-1	3	-4	3	52*	3	3
CCCCCCn1c(N2CCN(c3cccc(Cl)c3)CC2)nc2c1c(=O)[nH]c(=O)n2C	10	36*	18	-3	0	11	19	0	5
O=C1N=C(N2CCCCC2)S/C1=C\c1ccc(Br)cc1	-2	87*	2	-1	8	4	58*	0	-15
COC(=O)c1ccc2nc(-c3ccc(C#N)cc3)c(Cc3ccsc3)n2c1	.	63*	.	.	2	14	52*	-1	-17
CC(=O)Nc1ccc(Nc2cc(C)nc3c(-c4ccc(Cl)cc4)c(C)nn23)cc1	0	46*	17	-3	-1	-1	44	1	-4
CC1Cc2cc(S(=O)(=O)CCC(=O)N3CCN(c4ccccc4)CC3)ccc2N1C(=O)C1CC1 (configuration not stated)	12	10	4	1	-3	4	.	.	.
O=C(/C=C/c1ccc(OCCCF)cc1)NCc1ccc(Cl)c(Cl)c1	10	44*	-7	3	-2	-1	40	0	5
